This is a sample that favours compounds with a hit; in the whole collection about 2.6% have one here.
Rad51 HR inh = human RAD51 strand exchange inhibitors, primary screen, biochemical, fluorescence; DNA repair protein RAD51 homolog 1 (Homo sapiens), Q06609; hRad51 DNA strand exchange, fluorescence dequenching; inhibition, % at 10 µM; 200,000 compounds, 0.085% hits; AID 1385, 2008;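 active = inhibition above 40% at the single screening dose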;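 note: 0% = DMSO control wells and 100% = blanks with heterologous ssDNA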
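material = hRad51 filaments on single-stranded DNA | reagent = Donor/quencher-labelled 47-bp dsDNA substrate | compound = 10 µM final, single point | schedule = strand-exchange reaction 15 min at room temperature | measured by = fluorescein emission 520 nm, excitation 485 nm | read-out basis = % inhibition versus plate control and blank means | benchmarks = plate controls and plate blanks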
CHT allo act = CHT positive allosteric modulators, primary screen, cell-based, membrane potential dye, choline EC20; CHT-expressing cells; stronger effect = higher value; LV-AA mutant CHT in HEK293 cells; B-score at 10 µM; 310,000 compounds, 0.49% hits;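 active = initial fluorescence not abnormally high and integrated response B-score, plate-corrected, over 3 SD above library mean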
Cl transport mod = KCC2 cotransporter modulators, thallium flux, primary screen, cell-based, HEK293 KCC2, FluoZin-2 fluorescence, MLSMR. Solute carrier family 12 member 5 (Homo sapiens), Q9H2X9. KCC2 cells, thallium flux FluoZin-2 fluorescence. B-score of Tl+ flux slope (higher = more flux/activation; lower = inhibition) at 10 µM. 190,000 compounds, 2.2% hits. AID 1456, 2008;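 active = thallium flux slope and its plate-corrected score both differing from the plate sample mean at a set confidence after two filtering rounds, in either direction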;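 note: slope of fluorescence scaled to starting intensity during 10 to 20 s after thallium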
Target sequence (Q9H2X9 whole entry, looked up): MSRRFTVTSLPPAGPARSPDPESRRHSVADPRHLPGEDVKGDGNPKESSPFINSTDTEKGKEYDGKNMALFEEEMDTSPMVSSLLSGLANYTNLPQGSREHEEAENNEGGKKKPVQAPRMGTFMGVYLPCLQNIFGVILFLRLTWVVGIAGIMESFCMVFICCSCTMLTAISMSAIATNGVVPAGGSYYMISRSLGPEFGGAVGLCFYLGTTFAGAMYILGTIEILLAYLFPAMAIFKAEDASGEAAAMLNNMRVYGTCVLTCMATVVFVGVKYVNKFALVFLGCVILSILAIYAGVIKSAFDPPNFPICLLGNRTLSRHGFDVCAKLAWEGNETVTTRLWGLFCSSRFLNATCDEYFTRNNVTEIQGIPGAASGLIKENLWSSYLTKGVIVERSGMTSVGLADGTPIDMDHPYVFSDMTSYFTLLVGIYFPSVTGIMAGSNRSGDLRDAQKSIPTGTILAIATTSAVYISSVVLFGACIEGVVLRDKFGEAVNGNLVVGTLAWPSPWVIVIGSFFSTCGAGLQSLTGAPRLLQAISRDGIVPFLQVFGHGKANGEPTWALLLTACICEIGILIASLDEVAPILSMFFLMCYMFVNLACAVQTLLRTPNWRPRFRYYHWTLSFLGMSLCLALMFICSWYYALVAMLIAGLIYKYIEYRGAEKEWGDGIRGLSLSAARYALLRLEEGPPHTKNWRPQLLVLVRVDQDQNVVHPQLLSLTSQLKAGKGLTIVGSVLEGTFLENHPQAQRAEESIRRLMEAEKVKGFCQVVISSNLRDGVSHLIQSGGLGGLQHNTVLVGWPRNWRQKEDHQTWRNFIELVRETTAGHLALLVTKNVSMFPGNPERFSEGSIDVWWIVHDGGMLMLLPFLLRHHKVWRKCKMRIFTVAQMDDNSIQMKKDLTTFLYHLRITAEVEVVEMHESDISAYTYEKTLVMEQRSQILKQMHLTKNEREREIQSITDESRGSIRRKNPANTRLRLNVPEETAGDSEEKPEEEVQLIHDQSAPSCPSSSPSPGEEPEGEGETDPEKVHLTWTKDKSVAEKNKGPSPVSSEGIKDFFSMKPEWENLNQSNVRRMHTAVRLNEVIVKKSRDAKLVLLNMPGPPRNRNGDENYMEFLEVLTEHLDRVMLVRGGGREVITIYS
CHT inh = inhibitors of human choline transporter CHT. CHT-expressing cells, membrane potential dye, choline response; stronger effect = lower value. B-score at 10 µM. 310,000 compounds, 0.86% hits. AID 488975, 2010;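 active = B-score over 3 SD under the library average, and starting fluorescence ratio not unusually high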;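 note: choline stimulus applied at its EC90 after an EC20 pre-addition; B-score computed on integrated fluorescence ratio after choline addition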
CHT block conf = CHT inhibitors, confirmation, cell-based, membrane potential dye, duplicate. shares compounds with CHT inh. CHT-expressing cells, choline membrane potential dye; LV-to-AA substituted CHT, HEK293 cells. CHT activity remaining % of control (stronger effect = lower value), % at 10 µM. 2,400 compounds, 70% hits;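 active = choline transporter activity left, mean of duplicates at 10 µM, below buffer-only control mean minus 3 SD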;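 note: depolarization triggered by choline at its EC90 following an EC20 pre-addition; 0% = hemicholinium-3 full block and 100% = buffer-only control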
HEK293 MPD ctr = membrane potential effects in parental HEK293, counter-screen for CHT inhibitor project, cell-based, membrane potential dye; shares compounds with CHT inh; choline response; active = decrease or increase beyond buffer ±3SD; membrane potential ratio readout (active if shifted either direction beyond buffer ±3SD; no single direction) at 10 µM; 2,400 compounds, 4% hits;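 note: parental cells lack the transporter so any hit is non-specific; ratio is peak minus trough fluorescence over baseline after EC90 choline challenge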
The depositor's hits bear a star.

For Cc1cn([C@H](C(=O)NCCCCCCCCCCC(=O)N2CCN(C(=O)OC(C)(C)C)CC2)[C@@H](C)O)nn1 the results were CHT allo act inactive, CHT inh -6.8*, CHT block conf 60%* and HEK293 MPD ctr inactive.
For O=C(CCC1CCCN(c2ncccn2)C1)NCc1ccc(F)c(F)c1 (stereo unspecified) the results were Rad51 HR inh -10, CHT allo act inactive, Cl transport mod -0.2, CHT inh -5.8*, CHT block conf 64%* and HEK293 MPD ctr inactive.
CCCc1cc(N2CCN(c3ccccn3)CC2)n2nc(C)c(-c3ccccc3)c2n1 was read as Rad51 HR inh 4, CHT allo act inactive, Cl transport mod 0.59 and CHT inh inactive.
Cc1cccc(C2c3[nH]c4ccccc4c3CCN2C(=O)c2cc3c([nH]c2=O)CCCC3)n1 (stereo unspecified) was read as Rad51 HR inh -1, CHT allo act inactive, Cl transport mod -0.41, CHT inh -9.6*, CHT block conf 9.3%* and HEK293 MPD ctr inactive.
Cc1oc(C(=O)O)cc1COc1ccc2c3c(c(=O)oc2c1C)CCC3 was read as Rad51 HR inh -5, CHT allo act inactive, Cl transport mod 0.055, CHT inh -6.6*, CHT block conf 43%* and HEK293 MPD ctr inactive.
CN(CCC#N)C(=O)CC(Cc1ccccc1)C1CCOC(C)(C)C1 (stereo unspecified) was read as Rad51 HR inh 4, CHT allo act inactive, Cl transport mod -0.25, CHT inh -6*, CHT block conf inactive and HEK293 MPD ctr inactive.
For Cc1oc2ccc(O)cc2c1C(=O)c1ccc(F)cc1 the results were CHT allo act inactive and CHT inh inactive.
`COc1ccc(S(=O)(=O)N2CCC(C(=O)N3CCc4ccccc4C3)CC2)cc1` gave Rad51 HR inh 9, CHT allo act inactive, Cl transport mod -4*, CHT inh -5.8*, CHT block conf 49%* and HEK293 MPD ctr inactive.
For CCc1nc(NCc2ccccn2)c2oc3ccccc3c2n1 the results were Rad51 HR inh 15, CHT allo act inactive, CHT inh inactive, CHT block conf 56%* and HEK293 MPD ctr inactive.
`CCOC(=O)CSc1nnc(CNc2ccccc2Cl)n1-c1ccccc1` gave Rad51 HR inh -9, CHT allo act inactive, Cl transport mod -0.1, CHT inh -5.3*, CHT block conf inactive and HEK293 MPD ctr inactive.
Cc1ccc(C(=O)CSc2n[nH]c(-c3ccco3)n2)cc1C was read as Rad51 HR inh -2, CHT allo act inactive, Cl transport mod -1.9, CHT inh -5.1*, CHT block conf 50%* and HEK293 MPD ctr inactive.
For Cc1ccc(CS(=O)Cc2ccc(C(=O)NC3CCC(C)CC3)o2)cc1 (stereo unspecified) the results were CHT allo act inactive, CHT inh -9.8*, CHT block conf 3.4%* and HEK293 MPD ctr inactive.
Screening S=C(NCc1ccccn1)Nc1ccc(Cl)cc1Cl returned Rad51 HR inh -4, CHT allo act inactive, CHT inh -5.2*, CHT block conf 53%* and HEK293 MPD ctr inactive.
`O=C(Nc1cc(S(=O)(=O)N2CCCCC2)ccc1O)c1ccccc1NS(=O)(=O)c1ccc(F)cc1` gave Rad51 HR inh -3, CHT allo act inactive, Cl transport mod -0.086, CHT inh -5.4*, CHT block conf 27%* and HEK293 MPD ctr inactive.
Screening O=C1CN(C(=S)NC(=O)c2ccc(-c3ccccc3)cc2)CCN1 returned Rad51 HR inh -1, CHT allo act inactive, Cl transport mod -0.098 and CHT inh inactive.
Screening O=C(CN1C(=O)NC2(CCCC2)C1=O)OCCOc1ccc(Cl)cc1 returned CHT allo act inactive and CHT inh inactive.
CCCN(CC(=O)Nc1ccccc1C)C(=O)C1CC(=O)N(c2cccc(C)c2C)C1 (stereo unspecified) was read as CHT allo act inactive and CHT inh inactive.
`COc1ccc(C2=NS(=O)(=O)N(C)C(C(=O)N3CCC(C(N)=O)CC3)=C2)cc1` gave CHT allo act inactive and CHT inh inactive.
`CCSc1ncc(CO)c(N)n1` gave Rad51 HR inh -6, CHT allo act inactive, Cl transport mod 1.2 and CHT inh inactive.
Screening CCC1CCCCN1CCCNC(=O)c1ccc(N2CCOCC2)c(NS(=O)(=O)c2ccc(OC)cc2)c1 (stereo unspecified) returned Rad51 HR inh -1, CHT allo act inactive, Cl transport mod -0.17, CHT inh -6.8*, CHT block conf 42%* and HEK293 MPD ctr inactive.
Screening O=c1c2c(C(F)(F)F)cc(C(F)(F)F)nc2[nH]n1-c1ccccc1 returned Rad51 HR inh -9, CHT allo act inactive, CHT inh -6.1*, CHT block conf 46%* and HEK293 MPD ctr inactive.
Screening Cc1ccccc1OCc1nnc(SCC(=O)NCc2ccccc2)n1C returned Rad51 HR inh -6, CHT allo act inactive, Cl transport mod -0.45 and CHT inh inactive.
For CC1CCC2(CC1)NC(CO)(CO)CO2 (stereo unspecified) the results were Rad51 HR inh 2, CHT allo act inactive, Cl transport mod -1.2 and CHT inh inactive.
Screening COc1ccc(N2CCN(c3oc(Cc4ccccc4)nc3C#N)CC2)cc1 returned Rad51 HR inh 0, CHT allo act inactive, Cl transport mod 0.021 and CHT inh inactive.
Screening Cc1ccc2c(c1)nnn2C1CCN(CC(=O)NCc2ccccc2F)CC1 returned Rad51 HR inh -9, CHT allo act inactive, Cl transport mod -1.8 and CHT inh inactive.
For O=C(c1cc2c([nH]c1=O)CCCC2)N1CCc2c([nH]c3ccccc23)C1c1ccccc1F (stereo unspecified) the results were Rad51 HR inh 6, CHT allo act inactive, Cl transport mod 0.076, CHT inh -12*, CHT block conf 30%* and HEK293 MPD ctr inactive.
Screening Cc1cccc(Nc2c([N+](=O)[O-])cc(C(=O)N3CC(=O)Nc4ccccc43)cc2[N+](=O)[O-])c1 returned Rad51 HR inh -4, CHT allo act inactive, Cl transport mod -1.5 and CHT inh inactive.
For O=C(Nc1ccccc1Cl)C1CCCN(c2ncnc3c2nc2n3CCCCC2)C1 (stereo unspecified) the results were CHT allo act inactive, CHT inh -5.2*, CHT block conf 26%* and HEK293 MPD ctr inactive.
Screening CN1C/C(=C/c2ccncc2)C(=O)/C(=C/c2ccncc2)C1 returned CHT allo act inactive and CHT inh inactive.
Screening COc1ccc2c(c1)-c1c(ssc1=S)C(C)(C)N2 returned Rad51 HR inh -5, CHT allo act inactive, CHT inh -5.2*, CHT block conf 57%* and HEK293 MPD ctr inactive.

High-throughput results as filed in PubChem BioAssay.
